# Test results from ChEMBL document CHEMBL1138193, “Synthesis and biological activity of 7-phenyl-6,9-dihydro-3H-pyrrolo[3,2-f]quinolin-9-ones: a new class of antimitotic agents devoid of aromatase activity” (J Med Chem, 2006).
# The source made the active and inactive calls. The calls are words filed in the database; no cut-off is given here.
# Legend:
# [1] = tested on: 4T1; test: Cytotoxicity against mouse 4T1 cells by MTT assay; assay type: functional, cell-based
# Outline: (§1)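 MTT colorimetric proliferation assay on human and murine tumour cell lines. Compounds tested over 50 to 0.1 µM; IC50 calculated from the concentration response.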
# [2] = tested on: HT-29; test: Cytotoxicity against human HT29 cells by MTT assay; assay type: functional, cell-based; outline: as §1
# [3] = tested on: BNL; test: Cytotoxicity against mouse BNL cells by MTT assay; assay type: functional, cell-based; outline: as §1
# [4] = tested on: MCF7; test: Cytotoxicity against human MCF7 cells by MTT assay; assay type: functional, cell-based; outline: as §1
# [5] = tested on: ARO; test: Cytotoxicity against human Aro cells by MTT assay; assay type: functional, cell-based; outline: as §1
# [6] = tested on: PT-45; test: Cytotoxicity against human PT45 cells by MTT assay; assay type: functional, cell-based; outline: as §1
# [7] = tested on: HepG2; test: Cytotoxicity against human HepG2 cells by MTT assay; assay type: functional, cell-based; outline: as §1
# [8] = tested on: NCI-H295R; test: Cytotoxicity against human H295R cells by MTT assay; assay type: functional, cell-based; outline: as §1
# [9] = tested on: HeLa; test: Cytotoxicity against human HeLa cells by MTT assay; assay type: functional, cell-based; outline: as §1
# [10] = tested on: A549; test: Cytotoxicity against human A549 cells by MTT assay; assay type: functional, cell-based
# [11] = tested on: OVCAR-3; test: Cytotoxicity against human Ovcar3 cells by MTT assay; assay type: functional, cell-based; outline: as §1
# [12] = tested on: HepG2; test: Cell cycle arrest at G2/M phase in HepG2 cells at 5-10 uM; assay type: functional, Homo sapiens
# [13] = tested on: OVCAR-3; test: Cell cycle arrest at G2/M phase in Ovcar3 cells at 5-10 uM; assay type: functional, Homo sapiens
# [14] = biological target: T1, Aromatase (Homo sapiens, UniProt P11511); test: Inhibition of aromatase activity in H295R cells at 5 uM; assay type: cell-based
# T1 sequence (P11511 whole entry): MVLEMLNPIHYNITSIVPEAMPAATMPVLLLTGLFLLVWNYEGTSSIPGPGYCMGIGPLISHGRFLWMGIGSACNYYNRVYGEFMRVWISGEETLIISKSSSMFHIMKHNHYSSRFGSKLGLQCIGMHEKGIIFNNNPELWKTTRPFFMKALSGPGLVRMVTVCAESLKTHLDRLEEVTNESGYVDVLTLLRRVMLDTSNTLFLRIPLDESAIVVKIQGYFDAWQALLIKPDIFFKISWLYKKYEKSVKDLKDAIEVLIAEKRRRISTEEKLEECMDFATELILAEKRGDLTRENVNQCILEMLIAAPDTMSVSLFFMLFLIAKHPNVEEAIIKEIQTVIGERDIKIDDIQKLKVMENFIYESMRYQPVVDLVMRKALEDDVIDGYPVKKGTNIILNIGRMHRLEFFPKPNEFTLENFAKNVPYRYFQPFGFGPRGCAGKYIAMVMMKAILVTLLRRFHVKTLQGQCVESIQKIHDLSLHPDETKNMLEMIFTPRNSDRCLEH
# Outline: (§2)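 H295R cells cultured 24 h in DMEM-F12 with or without forskolin (25 µM). Compound (5, 10 or 15 µM) added 1 h before [1β-³H]androstenedione substrate (0.5 µM), then 2 h further exposure. Modified tritiated water release read-out as pmol ³H₂O/h/mg protein. Letrozole reference. Mean ± SEM of three experiments in triplicate.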
# [15] = biological target: T2, Tubulin (Homo sapiens) (UniProt P68371+Q9H4B7+P0DPH7+P68366+Q13509+Q71U36+P04350+Q3ZCM7+P07437+P68363+Q9BQE3+Q6PEY2+Q13885+Q9BVA1+Q9BUF5); test: Inhibition of tubulin polymerization at 2.5 uM; assay type: protein-complex assay
# Outline: (§3)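 Fluorimetric microtubule polymerization kit using purified tubulin. Compound at 5, 2.5, 1.25 and 0.625 µM; fluorescence (ex 355/em 450 nm) read every minute for 60 min. Taxol and vincristine (3 µM) as references.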
# [16] = biological target: T2, Tubulin (Homo sapiens); test: Microtubule disassembly in Ovcar3 cells at 5 uM; assay type: functional, cell-based; conditions: OVCAR-3
# Outline: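 Ovcar-3 cells exposed 18 h to 5 µM (drug-free and vincristine 5 µM controls), fixed, stained with anti-β-tubulin antibody, and microtubule distribution examined by fluorescence microscopy.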
# [17] = biological target: T1, Aromatase; test: Inhibition of aromatase activity in H295R cells at 15 uM; assay type: cell-based; outline: as §2
# [18] = biological target: T2, Tubulin (Homo sapiens); test: Inhibition of tubulin polymerization at 5 uM; assay type: protein-complex assay; outline: as §3
# [19] = biological target: T1, Aromatase; test: Inhibition of aromatase activity in H295R cells at 10 uM; assay type: cell-based; outline: as §2
# [20] = tested on: BNL; test: Cytotoxicity against BNL 1ME A.7R.1 cells subcutaneously implanted in BALB/c mouse at 40 mg/kg, ip; assay type: functional; conditions: route intraperitoneal
# Outline: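 Male Balb/c mice implanted subcutaneously in the dorsal region with 10⁷ syngenic hepatocarcinoma cells. From day 2, daily intraperitoneal dosing at 40 mg/kg, with saline and vehicle control groups (n = 8-12 per group). Tumour measured daily by calipers over 10 days; volume = A × B²/2. Means ± SE.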
SMILES,IC50 [1] [µM],IC50 [2] [µM],IC50 [3] [µM],IC50 [4] [µM],IC50 [5] [µM],IC50 [6] [µM],IC50 [7] [µM],IC50 [8] [µM],IC50 [9] [µM],IC50 [10] [µM],IC50 [11] [µM],Activity [12] [%],Activity [13] [%],Activity [14],Activity [15],Activity [16],Activity [17],Activity [18],Activity [19],Activity [20] [%]
Oc1ccnc2ccc3[nH]ccc3c12,> 50,> 50,> 50,> 50,> 50,> 50,> 50,> 50,> 50,> 50,> 50,,,,,,,,,
Nc1cccc(-c2cc(O)c3c(ccc4[nH]ccc43)n2)c1,50,> 50,> 50,15,30,8,30,50,7,30,50,17.1,14,,,,,,,
N#Cc1cccc(-c2cc(O)c3c(ccc4[nH]ccc43)n2)c1,> 50,> 50,40,> 50,3,40,40,> 50,8,> 50,> 50,17.3,15,,,,,,,
CC(=O)O[C@H]1C(=O)[C@@]2(C)[C@H]([C@H](OC(=O)c3ccccc3)[C@]3(O)C[C@H](OC(=O)[C@H](O)[C@@H](NC(=O)c4ccccc4)c4ccccc4)C(C)=C1C3(C)C)[C@]1(OC(C)=O)CO[C@@H]1C[C@@H]2O [PACLITAXEL],0.2,,0.2,,,,,0.08,,,,,,,,,,,,
O=[N+]([O-])c1cccc(-c2cc(O)c3c(ccc4[nH]ccc43)n2)c1,> 50,> 50,> 50,> 50,39,45,30,40,25,32,> 50,15.8,10,,,,,,,
N#Cc1ccc(-c2cc(O)c3c(ccc4[nH]ccc43)n2)cc1,25,> 50,15,50,40,20,10,30,15,15,50,21.5,14.9,,,,,,,
O=c1cc(-c2ccccc2)[nH]c2ccc3[nH]ccc3c12,2,2,3,0.8,0.7,0.5,8,0.4,0.7,1,6,47.7,62,Not Active,Dose-dependent effect,Active,Not Active,Dose-dependent effect,Not Active,83.2
